Assay outcomes (PubChem BioAssay)
Sampled rows, rich in hits. Any-hit rate of the full collection: about 1.3%.
HKDC1 inh: HKDC1 hexokinase inhibitors, primary screen, biochemical, fluorescence, uHTS; Q2TB90; recombinant HKDC1, G6PDH/diaphorase resazurin coupled fluorescence; inhibition, % at 20 µM; 0.16% of 340,000 active;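 active = inhibition above about 35% when tested at 20 µM, limit read from the data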
Target sequence (Q2TB90 whole entry, looked up): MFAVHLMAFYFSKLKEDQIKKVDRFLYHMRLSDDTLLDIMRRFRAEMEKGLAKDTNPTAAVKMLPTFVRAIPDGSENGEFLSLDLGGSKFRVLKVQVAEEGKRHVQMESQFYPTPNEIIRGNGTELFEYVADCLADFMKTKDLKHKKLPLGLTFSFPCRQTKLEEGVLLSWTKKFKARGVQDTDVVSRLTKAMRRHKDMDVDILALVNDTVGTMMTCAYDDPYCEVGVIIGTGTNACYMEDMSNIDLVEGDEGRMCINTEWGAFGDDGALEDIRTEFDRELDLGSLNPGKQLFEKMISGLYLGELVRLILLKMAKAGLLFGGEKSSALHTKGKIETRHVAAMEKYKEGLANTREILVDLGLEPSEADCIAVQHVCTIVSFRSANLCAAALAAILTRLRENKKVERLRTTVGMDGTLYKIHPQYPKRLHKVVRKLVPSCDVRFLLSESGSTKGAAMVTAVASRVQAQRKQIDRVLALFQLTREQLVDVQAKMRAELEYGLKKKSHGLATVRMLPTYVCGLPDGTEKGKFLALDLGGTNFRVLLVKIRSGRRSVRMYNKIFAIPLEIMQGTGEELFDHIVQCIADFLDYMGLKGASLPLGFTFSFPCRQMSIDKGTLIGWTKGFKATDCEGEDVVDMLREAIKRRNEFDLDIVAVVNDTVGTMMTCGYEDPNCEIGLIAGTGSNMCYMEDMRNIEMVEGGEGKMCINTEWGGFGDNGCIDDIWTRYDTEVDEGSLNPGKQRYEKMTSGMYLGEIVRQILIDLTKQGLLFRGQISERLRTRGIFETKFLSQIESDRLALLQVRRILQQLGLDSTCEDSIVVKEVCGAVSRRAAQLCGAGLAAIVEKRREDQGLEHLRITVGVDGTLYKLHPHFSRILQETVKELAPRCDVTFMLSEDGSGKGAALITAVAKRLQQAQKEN
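Material: recombinant HKDC1 hexokinase; Amount: HKDC1 at 5 µg/mL; Medium: Tris pH 8.0 buffer with MgCl2, Tween-20, BSA, BME; Schedule: 90 min reaction incubation at room temperature, dark; Technique: coupled resazurin fluorescence, excitation 525 nm, emission 613 nm.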
PfGluPho inh: PfG6PD enzyme inhibitors, primary screen, biochemical, fluorescence intensity, uHTS; glucose-6-phosphate dehydrogenase-6-phosphogluconolactonase (Plasmodium falciparum 3D7); PfGluPho enzyme, NADPH resazurin-diaphorase fluorescence; inhibition, % at 20 µM; 0.78% of 350,000 active; AID 504690, 2011;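 active = inhibition reaching at least a set limit at 20 µM in the primary screen, cut at about 59% in these data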
Diaphorase inh: diaphorase inhibitors and chemical oxidizers, primary screen, counter-screen for diaphorase-coupled primary assays, biochemical, uHTS, resorufin fluorescence; AID 1217, 2008; inhibition, % at 20 µM; 0.69% of 190,000 active; diaphorase resazurin-to-resorufin fluorescence, NADH, 16 min; bacterial (C. kluyveri) enzyme, not human;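 active = primary screen inhibition at 20 µM above a set limit, cut at about 50% in these data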
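material = Clostridium kluyveri diaphorase enzyme | amount = 0.14 U/mL diaphorase, enzyme working solution | schedule = incubation 16 min, room temperature | detection = fluorescence of resorufin formed from resazurin, Ex 544/Em 590 nm | benchmarks = positive control minus NADH, DMSO neutral control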
Diaph act CS: compounds boosting diaphorase resazurin reduction – biochemical, uHTS, resorufin fluorescence, counter-screen for diaphorase-coupled primary assays, primary screen; Diaphorase/resazurin coupled assay, 16 min; hits give high values; 1 = vehicle wells, 0 = NADH-free wells; activation factor at 20 µM; 0.005% of 190,000 active; AID 1229, 2008;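 active = diaphorase activity raised at least twofold by the compound at 20 µM; inactive = activation factor below 2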
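Assay system: bacterial diaphorase enzyme (C. kluyveri) / Input: enzyme 0.07 U/mL final / Medium: 50 mM HEPES pH 7.4 with 4.542 mM MgCl2, 0.005% Tween 20 / Doses: single compound dose of 20 µM, 1% DMSO final / Incubation: 16 min enzyme reaction, ambient temperature / Signal: fluorescence, excitation 544 nm and emission 590 nm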
G6PDH counter: L. mesenteroides G6PDH inhibitors, counter-screen for G6PDH-coupled screening assays, biochemical, Leuconostoc mesenteroides enzyme; Purified L. mesenteroides G6PDH, diaphorase/resazurin coupled fluorescence, 45 min; inhibition, % at 5 µM; 0.12% of 200,000 active; AID 1020, 2008; in the data active = inhibition above about 50%
PfG6PD confirm: PfG6PD inhibitors, hit retest, confirmation, biochemical, fluorescence intensity, single concentration; 34% of 2,400 active; recombinant PfGluPho, NADPH-diaphorase-resazurin fluorescence; inhibition, % at 20 µM; shares compounds with PfGluPho inh;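 active = inhibition of at least 50% at 20 µM in any single replicate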
Diaph ctr 10uM: diaphorase inhibitors and chemical oxidizers, confirmation, counter-screen for P. falciparum G6PD inhibitor project, biochemical, fluorescence intensity, 10 µM NADPH; diaphorase-coupled resazurin reduction, NADPH 10 uM; 39% of 820 active; inhibition, % at 20 µM; shares compounds with PfGluPho inh; AID 504862, 2011;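 active = average inhibition reaching 50% or more with the compound at 20 µM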;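 note: resorufin red fluorescence formed as diaphorase reduces resazurin using NADPH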
Diaph ctr 30uM: diaphorase inhibitors and chemical oxidizers, confirmation, counter-screen for P. falciparum G6PD inhibitor project, biochemical, fluorescence intensity, 30 µM NADPH; shares compounds with PfGluPho inh; inhibition, % at 20 µM; 29% of 820 active; Diaphorase/resazurin coupled assay, resorufin fluorescence;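 active = inhibition averaging 50% or more, tested at 20 µM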
Hits are given with their value; . = inactive; / = no result given; ! = not confirmed by another sample.

SMILES	HKDC1 inh	PfGluPho inh	Diaphorase inh	Diaph act CS	G6PDH counter	PfG6PD confirm	others
O=C(CNC(=O)c1ccccc1)NCC(=O)OCC(=O)c1ccc([N+](=O)[O-])cc1	.	59	.	.	.	55	Diaph ctr 10uM=.;Diaph ctr 30uM=.
O=C(COc1ccc(Br)cc1)Nc1ccc(N2CCOCC2)cc1N1CCOCC1	.	.	/	/	/	/
CN(CC(=O)Nc1ccc(Cl)cc1F)C1=NS(=O)(=O)c2ccccc21	.	.	/	/	/	/
CCCCN1C(=O)/C(=C2\SC(N3CCCCC3)=NC2=O)c2ccccc21	.	65	.	.	.	.
COc1ccc(CN(C)S(=O)(=O)c2nnc(NC(=O)c3cccc(C)c3)s2)cc1OC	.	80	/	/	/	64	Diaph ctr 10uM=64;Diaph ctr 30uM=.
CSCCOC(=O)C1=C(C)Nc2ccc(C)cc2S1	.	60	.	.	.	.
COc1ccc(C(CC(=O)c2ccc(C)cc2)Sc2ccccc2N)cc1 (stereo not drawn)	/	.	/	/	/	/
Cc1ccc(C(=O)CSc2nc3cc(S(=O)(=O)N4CCOCC4)ccc3o2)cc1	.	.	.	.	.	/
COCOCCn1cc(CN2CCS(=O)(=O)N(Cc3ccc(-c4ccncc4)cc3)C(C(C)C)C2=O)nn1 (stereo not drawn)	/	.	/	/	/	/
COc1ccc(NC(=O)C(C)N2C(=O)C3CC=C(Cl)CC3C2=O)cc1 (stereo not drawn)	.	.	/	/	/	/
Cc1cccc(C(=O)Nc2nnc(S(=O)(=O)N3CCC(C)CC3)s2)c1	.	70.1	/	/	/	.
O=C(N/N=C/c1ccc(O)cc1)c1ccc(NC(=O)c2ccccc2Br)cc1	.	.	.	.	.	/
COc1ccc(NC(=O)c2ccc(-c3ccccc3Cl)o2)cc1	.	65	.	.	.	.
CCOC(=O)C1=C(C)Nc2ncnn2C1c1ccc(N(C)C)cc1 (stereo not drawn)	.	60.9!	.	.	.	.
Oc1cc2c(cc1O)[C@H]1c3ccc(O)c(O)c3OC[C@@]1(O)C2	.	113.3	/	/	/	97.5	Diaph ctr 10uM=56.1;Diaph ctr 30uM=.
Cc1ccc(S(=O)(=O)N2C[C@H]3N(C(=O)OC(C)C)N(C(=O)OC(C)C)C[C@H](OC(=O)Nc4c(C)noc4C)[C@@]3(O)C2)cc1	/	.	/	/	/	/
COc1cc(C(=O)OCC(=O)Nc2ccccc2)cc2c1OCCO2	/	.	/	/	/	/
CCn1c2ccccc2c2cc([N+](=O)[O-])ccc21	.	.	.	.	.	/
Cc1ccc(C(=O)/C=C/C(=O)c2ccc(C)cc2)cc1	.	76	.	.	.	51	Diaph ctr 10uM=.;Diaph ctr 30uM=.
COc1cccc2c(SCC(=O)N/N=C/c3ccccc3)cc(C)nc12	.	.	.	.	.	/
COc1ccc(Cl)cc1C=CC=Nc1ccccc1O	.	76	/	/	/	.
Cc1ccc(SCCC(=O)N/N=C/c2cccnc2)cc1	.	74	.	.	.	67	Diaph ctr 10uM=80;Diaph ctr 30uM=66
C=CCn1c(N)c(C(=O)NCCC2=CCCCC2)sc1=S	.	69	.	.	.	.
CC(C)C(=O)N1CCN(c2ccc(NC(=O)c3ccc4c(c3)OCCO4)cc2Cl)CC1	.	68	.	.	.	.
CC(C)c1ccc(NC(=O)C(c2ccc3c(c2)OCO3)N2CCCCC2)cc1 (stereo not drawn)	.	.	.	.	.	/
SMILES	HKDC1 inh	PfGluPho inh	Diaphorase inh	Diaph act CS	G6PDH counter	PfG6PD confirm	others
O=C(N=Nc1c(O)[nH]c2ccccc12)c1cc(-c2cccs2)[nH]n1	.	92.4	/	/	/	.
CN(C)S(=O)(=O)Nc1ccc(Cc2ccncc2)cc1	/	.	/	/	/	/
CCn1c(=O)n(CC)c2cc(S(=O)(=O)N3CCc4ccccc43)ccc21	.	78	.	.	.	.
O=C(Nc1ccc([N+](=O)[O-])cc1)N1CCN(C(=O)C2CCCO2)CC1 (stereo not drawn)	.	.	/	/	/	/
CC(=S)/C=C1\Sc2ccccc2N1C	.	.	.	.	.	/
Cc1sc(NC(=O)c2ccccc2)c(C(=O)c2ccccc2)c1C	.	63.1	.	.	.	.
O=C1CC(NS(=O)(=O)c2ccc([N+](=O)[O-])cc2)CN1c1cccc(F)c1 (stereo not drawn)	.	.	/	/	/	/
CC1=CC(=O)C=C(C)C1=NOS(=O)(=O)c1ccccc1	.	112	.	.	.	111	Diaph ctr 10uM=103;Diaph ctr 30uM=100
COc1ccc(-c2nc(C#N)c(N3CCC(C)CC3)o2)cc1	.	.	/	/	/	/
COc1ccc(C(=O)/C=C2\Sc3ccccc3N2C)cc1	.	94.6	.	.	.	47.7	Diaph ctr 10uM=55.3;Diaph ctr 30uM=.
COC(=O)c1ccccc1NC(=O)c1sc(=S)n(C)c1N	.	63	.	.	.	.
CCOC(=O)/C(=N/Nc1ccccc1)N1CCCc2ccccc21	.	95	.	.	.	.
CCSc1nc2cc(S(=O)(=O)N3CCOCC3)ccc2o1	.	71	/	/	/	50	Diaph ctr 10uM=.;Diaph ctr 30uM=.
O=C1N=C(N2CCOCC2)S/C1=C1\C(=O)N(Cc2ccccc2)c2ccc(Br)cc21	/	/	.	.	.	/
CCOC(=O)N1CCN(C(=O)COC(=O)c2cc(C)ccc2C)CC1	.	.	/	/	/	/
CC(SC1=NCCN1S(=O)(=O)c1ccccc1)c1ccccc1 (stereo not drawn)	.	62	/	/	/	.
Cc1ccc(S(=O)(=O)CS(=O)(=O)c2ccc(C)cc2)cc1	.	.	/	/	/	/
C#CCCc1cscc1/C=[N+](\[O-])c1ccc(C(=O)OCC)cc1	.	116.2	/	/	/	103.0	Diaph ctr 10uM=.;Diaph ctr 30uM=.
Cc1ccc(S(=O)(=O)Nc2ccccc2N=Cc2ccc([N+](=O)[O-])cc2[N+](=O)[O-])cc1	.	83.7	/	/	/	.
CN(C)CC1CCC/C(=C\c2ccc(OC(=O)/C=C/c3ccccc3)cc2)C1=O (stereo not drawn)	.	.	/	/	/	/
O=[N+]([O-])c1ccc(S(=O)(=O)Nc2ccc(-c3ccccc3)cc2)cc1	/	.	/	/	/	/
COc1cc(S(=O)(=O)Nc2ccccc2C(=O)N2CCCCC2)ccc1NC(C)=O	.	.	/	/	/	/
COc1ccc(N2CC(C(=O)Nc3ccc([N+](=O)[O-])cc3Br)CC2=O)cc1 (stereo not drawn)	.	.	/	/	/	/
COc1ccccc1-n1c(=O)oc2ccc(Cl)cc2c1=O	.	60.9	.	.	.	.
COc1cccc(C(=O)Nc2sc3c(c2C#N)CCN(C(C)=O)C3)c1	.	61	.	.	.	.
COc1ccc(CCN2C(=O)CSC2=Nc2ccc(C(C)C)cc2)cc1OC	.	.	/	/	/	.
COc1cccc(NC(=O)CN(C)C(=O)c2ccc3c(c2)C(=O)N(CCC(C)C)C3=O)c1	.	.	/	/	/	/
